Data published in ChEMBL document CHEMBL1124681, “Studies on hindered phenols and analogues. 1. Hypolipidemic and hypoglycemic agents with ability to inhibit lipid peroxidation” (J Med Chem, 1989).
In brackets after ≈: the same amount, converted by molar mass. Several values for one entry are separate records, joined by “and”; a condition that tells them apart may be missing. Equal entries are not always repeated.

Experiments:
[1] = test system: Mus musculus; experiment: Hypoglycemic activity at dose 50 mg/Kg in KK-mice after peroral administration; assay type: functional
Procedure, shortened: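 Male KK-mice, a genetically diabetic NIDDM model, were housed singly from 8 weeks of age and used at about 4-5 months once body weight exceeded 40 g. Compound was suspended in 0.5% carboxymethylcellulose saline and dosed orally 18 h before tail-vein blood sampling into heparinized tubes. Plasma glucose was measured with a glucose analyzer. Values are % decrease versus vehicle-dosed controls run simultaneously.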

[2] = test system: Mus musculus; experiment: (§1) In vivo activity against triglycerides (TG) by using Alloxan-induced hyperlipoperoxidemia method in BALB/c mice after peroral administration at 100 mg/Kg dose; assay type: functional
Procedure, shortened: (§2)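 Male BALB/c mice, 8 weeks old, were fasted 18 h and then given alloxan 75 mg/kg iv. Compound was dosed orally 30 min before and 24 and 30 h after alloxan. Cervical blood was taken at 48 h, diluted in saline and centrifuged. Serum LPO was measured by TBA method; cholesterol and TG by enzymatic kits. Values are % decrease versus alloxan controls without compound.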

[3] = test system: Mus musculus; experiment: In vivo activity against hypocholesterol (CHOL) by using Alloxan-induced hyperlipoperoxidemia method in BALB/c mice after peroral administration at 100 mg/Kg dose; assay type: functional; procedure, shortened: as §2
[4] = test system: Mus musculus; experiment: In vivo activity against serum lipid peroxidation level (s-LPO) by using Alloxan-induced hyperlipoperoxidemia method in BALB/c mice after peroral administration at 100 mg/Kg dose; assay type: functional; procedure, shortened: as §2
[5] = species: Rattus norvegicus; experiment: In vitro inhibitory activity against rat microsomal lipid peroxidation (m-LPO); assay type: functional
Procedure, shortened: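 Lipid peroxidation used rat liver microsomes driven by ferrous sulfate/cysteine, per the Malvy et al. approach. IC50 is given in µg/mL.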

[6] = test system: Mus musculus; experiment: In vivo activity against triglycerides (TG) by using Alloxan-induced hyperlipoperoxidemia method in BALB/c mice after peroral administration at 10 mg/Kg dose; assay type: functional; procedure, shortened: as §2
[7] = test system: Mus musculus; experiment: In vivo activity against triglycerides (TG) by using Alloxan-induced hyperlipoperoxidemia method in BALB/c mice after peroral administration at 300 mg/Kg dose; assay type: functional; procedure, shortened: as §2
[8] = test system: Mus musculus; experiment: In vivo activity against hypocholesterol (CHOL) by Alloxan-induced hyperlipoperoxidemia method in BALB/c mice after peroral administration at 50 mg/Kg dose; assay type: functional; procedure, shortened: as §2
[9] = test system: Mus musculus; experiment: In vivo activity against hypocholesterol (CHOL) by using Alloxan-induced hyperlipoperoxidemia method in BALB/c mice after peroral administration at 10 mg/Kg dose; assay type: functional; procedure, shortened: as §2
[10] = test system: Mus musculus; experiment: In vivo activity against hypocholesterol (CHOL) by using Alloxan-induced hyperlipoperoxidemia method in BALB/c mice after peroral administration at 300 mg/Kg dose; assay type: functional; procedure, shortened: as §2
[11] = test system: Mus musculus; experiment: In vivo activity against serum lipid peroxidation level (s-LPO) by using Alloxan-induced hyperlipoperoxidemia method in BALB/c mice after peroral administration at 10 mg/Kg dose; assay type: functional; procedure, shortened: as §2
[12] = test system: Mus musculus; experiment: In vivo activity against serum lipid peroxidation level (s-LPO) by using Alloxan-induced hyperlipoperoxidemia method in BALB/c mice after peroral administration at 300 mg/Kg dose; assay type: functional; procedure, shortened: as §2
[13] = test system: Mus musculus; experiment: In vivo activity against serum lipid peroxidation level (s-LPO) by using Alloxan-induced hyperlipoperoxidemia method in BALB/c mice after peroral administration at 50 mg/Kg dose; assay type: functional; procedure, shortened: as §2
[14] = test system: Mus musculus; experiment: In vivo activity against triglycerides (TG) by Alloxan-induced hyperlipoperoxidemia method in BALB/c mice after peroral administration at 50 mg/Kg dose; assay type: functional; procedure, shortened: as §2
[15] = test system: Mus musculus; experiment: In vivo activity against triglycerides (TG) by using Alloxan-induced hyperlipoperoxidemia method in BALB/c mice after peroral administration at 200 mg/Kg dose; assay type: functional; procedure, shortened: as §2
[16] = test system: Mus musculus; experiment: In vivo activity against hypocholesterol (CHOL) by using Alloxan-induced hyperlipoperoxidemia method in BALB/c mice after peroral administration at 200 mg/Kg dose; assay type: functional; procedure, shortened: as §2
[17] = test system: Mus musculus; experiment: In vivo activity against serum lipid peroxidation level (s-LPO) by using Alloxan-induced hyperlipoperoxidemia method in BALB/c mice after peroral administration at 200 mg/Kg dose; assay type: functional; procedure, shortened: as §2
[18] = test system: Rattus norvegicus; experiment: Liver weight in Wistar-Imamichi rats at 200 mg/Kg dose in 12 rats; assay type: functional
[19] = test system: Mus musculus; experiment: In vivo activity against triglycerides (TG) by using Alloxan-induced hyperlipoperoxidemia method in BALB/c mice after peroral administration at 300 mg/kg dose; assay type: functional; settings: route oral; procedure, shortened: as §2
[20] = test system: Mus musculus; experiment: In vivo activity against hypocholesterol (CHOL) by using Alloxan-induced hyperlipoperoxidemia method in BALB/c mice after peroral administration at 100 mg/kg dose; assay type: functional; settings: route oral; procedure, shortened: as §2
[21] = test system: Mus musculus; experiment: In vivo activity against serum lipid peroxidation level (s-LPO) by using Alloxan-induced hyperlipoperoxidemia method in BALB/c mice after peroral administration at 100 mg/kg dose; assay type: functional; settings: route oral; procedure, shortened: as §2
[22] = test system: Mus musculus; experiment: In vivo activity against serum lipid peroxidation level (s-LPO) by using Alloxan-induced hyperlipoperoxidemia method in BALB/c mice after peroral administration at 300 mg/kg dose; assay type: functional; settings: route oral; procedure, shortened: as §2
[23] = species: Rattus norvegicus; experiment: Hypotriglyceridemic activity of Wistar-Imamichi rats in 12 animals
[24] = species: Rattus norvegicus; experiment: Inhibitory activity on peroxidation by a relative peroxide value(POV) to vitamin E by using ethyl linoleate; assay type: functional
Procedure, shortened: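 Peroxide formed was titrated with 0.01 N Na2S2O3 after adding water. The peroxide value was expressed relative to vitamin E.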

[25] = species: Rattus norvegicus; experiment: liver weight in Wistar-Imamichi rats at 0.2% in the diet for 7 days in 6 rats; settings: dose 0.2% in diet
[26] = test system: Rattus norvegicus; experiment: Hypotriglyceridemic activity of Wistar-Imamichi rats in 6 animals at 300 mg/kg dose
[27] = test system: Mus musculus; experiment: as §1; assay type: functional; procedure, shortened: as §2; remark: listed apart in the source

| SMILES | Decrease [2] | Decrease [3] | Decrease [4] | IC50 [5] | other results |
| --- | --- | --- | --- | --- | --- |
| CC(=O)Oc1c(C)c(C)c2c(c1C)CCC(C)(COc1ccc(CC3SC(=O)NC3=O)cc1)O2 (configuration not stated) | -4% | 4% | 6.7% | < 0.1 µg/mL | Decrease [1]: 2.6% |
| CCCC(=O)Oc1c(C)c(C)c2c(c1C)CCC(C)(COc1ccc(CC3SC(=O)NC3=O)cc1)O2 (configuration not stated) | – | – | – | < 0.1 µg/mL | – |
| CC(=O)Oc1c(C)c(C)c2c(c1C)CCC(C)(CCC[C@H](C)CCC[C@H](C)CCCC(C)C)O2 (some centres not stated) [TOCOPHEROL ACETATE] | 27.3% | 10.7% | 46.1% | > 1 µg/mL | Decrease [6]: 36.5%; Decrease [7]: 16.1%; Decrease [8]: 8.3%; Decrease [9]: 20.4%; Decrease [10]: 9.1%; Decrease [11]: 23.5%; Decrease [12]: 56.6%; Decrease [13]: 27.9%; Decrease [14]: 5.2% |
| Cc1c(C)c2c(c(C)c1O)CCC(C)(COc1ccc(CC(Cl)C(=O)O)cc1)O2 (configuration not stated) | 33.9% | 14.9% | 46.3% | 0.1 µg/mL (≈ 0.239 µM) | – |
| Cc1c(C)c2c(c(C)c1OC(=O)c1ccccc1)CCC(C)(COc1ccc(CC3SC(=O)NC3=O)cc1)O2 (configuration not stated) | – | – | – | 0.1 µg/mL (≈ 0.183 µM) | – |
| CC1(COc2ccc(CC3SC(=O)NC3=O)cc2)CCc2cc(O)c(C(C)(C)C)cc2O1 (configuration not stated) | -48.6% | 5.6% | 16.1% | < 0.1 µg/mL | Decrease [1]: 28.5% |
| CC(C)(Sc1cc(C(C)(C)C)c(O)c(C(C)(C)C)c1)Sc1cc(C(C)(C)C)c(O)c(C(C)(C)C)c1 [PROBUCOL] | -5.3% | -1.1% | 5.8% | > 1 µg/mL | Decrease [15]: -25.2%; Decrease [7]: -3%; Decrease [16]: -9.7%; Decrease [10]: 0.8%; Decrease [17]: -22.1%; Decrease [12]: 6.1%; Increase [18]: 0.2% |
| CC1(COc2ccc(CC3SC(=O)NC3=O)cc2)CCCCC1 (configuration not stated) [CIGLITAZONE] | 7.9% | 10.8% | 18.7% | > 1 µg/mL | – |
| Cc1c(C)c2c(c(C)c1O)CCC(C)(COc1ccc(CC3SC(N)=NC3=O)cc1)O2 (configuration not stated) | 16.8% | 7.2% | 11.9% | < 0.1 µg/mL | – |
| Cc1c(C)c2c(c(C)c1O)CCC(COc1ccc(CC3SC(=O)NC3=O)cc1)(CC(C)C)O2 (configuration not stated) | 11.9% | 12.1% | 1.5% | 0.1 µg/mL (≈ 0.207 µM) | – |
| Cc1c(C)c2c(c(C)c1OC(=O)c1cccnc1)CCC(C)(COc1ccc(CC3SC(=O)NC3=O)cc1)O2 (configuration not stated) | – | – | – | < 0.1 µg/mL | – |
| Cc1ccc(C)c(OCCCC(C)(C)C(=O)O)c1 [GEMFIBROZIL] | – | – | – | > 1 µg/mL | Decrease [19]: 12.3% and 15.9%; Decrease [20]: 3.2%; Decrease [21]: 12.3%; Decrease [22]: 20.5%; Decrease [23]: 39.4% |
| CCC1(COc2ccc(CC3SC(=O)NC3=O)cc2)CCc2c(C)c(O)c(C)c(C)c2O1 (configuration not stated) | 14% | 19.5% | 17.6% | 0.1 µg/mL (≈ 0.22 µM) | – |
| Cc1c(C)c2c(c(C)c1O)CCC(COc1ccc(CC3SC(=O)NC3=O)cc1)O2 (configuration not stated) | – | – | – | < 0.1 µg/mL | – |
| COc1c(OC(C)=O)c(C)c2c(c1OC)OC(C)(CCOc1ccc(CC3SC(N)=NC3=O)cc1)CC2 (configuration not stated) | – | – | – | 0.3 µg/mL (≈ 0.568 µM) | – |
| CC(=O)Oc1cc2c(cc1C(C)(C)C)OC(C)(CCOc1ccc(CC3SC(N)=NC3=O)cc1)CC2 (configuration not stated) | – | – | – | 0.1 µg/mL (≈ 0.196 µM) | – |
| Cc1cc(OCCCC(C)(C)CO)c(C)c(C)c1O | – | – | – | 0.1 µg/mL (≈ 0.375 µM) | Decrease [21]: 27.4%; Relative peroxidation [24]: 0.42; Increase [25]: 23.9%; Decrease [26]: 57.3% |
| CC(=O)Oc1cc2c(cc1C)OC(C)(COc1ccc(CC3SC(N)=NC3=O)cc1)CC2 (configuration not stated) | – | – | – | 0.3 µg/mL (≈ 0.66 µM) | – |
| Cc1c(C)c2c(c(C)c1O)SC(C)O2 (configuration not stated) | – | – | – | < 0.1 µg/mL | – |
| Cc1c(C)c2c(c(C)c1O)SCO2 | – | – | – | < 0.1 µg/mL | – |
| CCOC(=O)C(C)(C)Oc1ccc(Cl)cc1 [CLOFIBRATE] | 19.6% | 5.9% | 26.6% | > 1 µg/mL | Decrease [7]: 22.8%; Decrease [10]: 6.8%; Decrease [12]: 37.6%; Decrease [13]: 2.8%; Decrease [14]: 1.1%; Increase [18]: 37.2%; Decrease [23]: 37.6% |
| CC1(CCOc2ccc(CC3SC(=O)NC3=O)cc2)CCc2cc(O)c(C(C)(C)C)cc2O1 (configuration not stated) | – | – | – | 0.1 µg/mL (≈ 0.213 µM) | – |
| Cc1cc(OCCCCCCCC(C)(C)CO)c(C)c(C)c1O | – | – | – | < 0.1 µg/mL | – |
| Cc1cc2c(cc1O)CCC(C)(COc1ccc(CC3SC(=O)NC3=O)cc1)O2 (configuration not stated) | – | – | – | 0.3 µg/mL (≈ 0.726 µM) | – |
| CCCC1Oc2c(C)c(C)c(O)c(C)c2S1 (configuration not stated) | – | – | – | < 0.1 µg/mL | – |
| Cc1cc(C(C)(C)C)c(O)c(C(C)(C)C)c1 [BUTYLATED HYDROXYTOLUENE] | – | – | – | 0.1 µg/mL (≈ 0.454 µM) | – |
| Cc1c(C)c2c(c(C)c1O)CCC(C)(CCOc1ccc(CC3SC(=O)NC3=O)cc1)O2 (configuration not stated) | – | – | – | < 0.1 µg/mL | – |
| COc1c(O)c(C)c2c(c1OC)OC(C)(CCOc1ccc(CC3SC(=O)NC3=O)cc1)CC2 (configuration not stated) | – | – | – | 0.3 µg/mL (≈ 0.615 µM) | – |
| Cc1cc(OCCCC(C)(C)C(=O)O)c(C)c(C)c1O | – | – | – | > 1 µg/mL | Relative peroxidation [24]: 0.71 |
| Cc1c(C)c2c(c(C)c1O)CCC(C)(COc1ccc(CC3SC(=O)NC3=O)cc1)O2 (configuration not stated) [TROGLITAZONE] | 57.5% | – | 54.3% | 0.1 µg/mL (≈ 0.226 µM) | Decrease [1]: 38.5%; Decrease [27]: 57.5%; Decrease [8]: 19.7%; Decrease [13]: 36%; Decrease [14]: 31.9% |
